Experimental data as given in ChEMBL document CHEMBL5303300, “EUbOPEN Chemogenomics Library - Multiplex” (2023).
Several values for one entry are separate records, joined by “and”; a condition that tells them apart may be missing. Equal values may be shown once.

Tested on: HEK-293T
Test: Multiplex assay against HEK293T
Assay type: toxicity, cell-based
Conditions: human, number of replicates 2
Outline: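 Cells were classed with CellPathfinder machine-learning gating, first as Hoechst high-intensity objects or normal cells, then (normal cells) as healthy, pyknosed or fragmented nuclei, and finally (pyknosed cells) as mitotic or apoptotic. Staining of live cells at seeding used Hoechst33342, BioTracker Green Microtubule Cytoskeleton Dye, MitoTracker Red and Annexin V Alexa Fluor 680, with imaging on a CQ1 microscope at 37°C and 5% CO2 after compound addition. Tubulin, mitochondrial-mass and membrane-permeability phenotypes are per cents of healthy-nucleus cells.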

[1] = 12 h, 1 µM, compound concentration 1 uM
[2] = 12 h, 10 µM, compound concentration 10 uM
[3] = 24 h, 1 µM, compound concentration 1 uM
[4] = 24 h, 10 µM, compound concentration 10 uM
[5] = 48 h, 1 µM, compound concentration 1 uM
[6] = 48 h, 10 µM, compound concentration 10 uM

Question: What does the source list for CN[C@@H]1CC[C@@H](c2ccc(Cl)c(Cl)c2)c2ccccc21.Cl?
Answer: Population Apoptotic (%) [1]: 46% and 42%; Population Fragmented Nuclei (%) [1]: 2% and 3%; Population Healthy Nuclei (%) [1]: 84%; Population Hoechst High Intensity Objects (%) [1]: 8% and 7%; Population Membrane Permeable-Phenotype (%) [1]: 3%; Population Mitochondria Different-Phenotype (%) [1]: 21% and 16%; Population Mitotic Cells (%) [1]: 53% and 57%; Population Normal (%) [1]: 91% and 92%; Population Pyknosed Nuclei (%) [1]: 12% and 11%; Population Tubulin-Different-Phenotype (%) [1]: 68% and 66%; Population Apoptotic (%) [2]: 57% and 46%; Population Fragmented Nuclei (%) [2]: 3% and 1%; Population Healthy Nuclei (%) [2]: 81% and 80%; Population Hoechst High Intensity Objects (%) [2]: 6%; Population Membrane Permeable-Phenotype (%) [2]: 1% and 3%; Population Mitochondria Different-Phenotype (%) [2]: 48% and 54%; Population Mitotic Cells (%) [2]: 42% and 53%; Population Normal (%) [2]: 93%; Population Pyknosed Nuclei (%) [2]: 15% and 17%; Population Tubulin-Different-Phenotype (%) [2]: 96%; Population Apoptotic (%) [3]: 41% and 38%; Population Fragmented Nuclei (%) [3]: 3% and 4%; Population Healthy Nuclei (%) [3]: 88%; Population Hoechst High Intensity Objects (%) [3]: 8%; Population Membrane Permeable-Phenotype (%) [3]: 3% and 2%; Population Mitochondria Different-Phenotype (%) [3]: 10%; Population Mitotic Cells (%) [3]: 58% and 61%; Population Normal (%) [3]: 91%; Population Pyknosed Nuclei (%) [3]: 8% and 7%; Population Tubulin-Different-Phenotype (%) [3]: 42% and 45%; Population Apoptotic (%) [4]: 66% and 59%; Population Fragmented Nuclei (%) [4]: 4% and 2%; Population Healthy Nuclei (%) [4]: 78% and 81%; Population Hoechst High Intensity Objects (%) [4]: 7% and 11%; Population Membrane Permeable-Phenotype (%) [4]: 2%; Population Mitochondria Different-Phenotype (%) [4]: 63% and 59%; Population Mitotic Cells (%) [4]: 33% and 40%; Population Normal (%) [4]: 92% and 88%; Population Pyknosed Nuclei (%) [4]: 16% and 15%; Population Tubulin-Different-Phenotype (%) [4]: 94%; Population Apoptotic (%) [5]: 14% and 15%; Population Fragmented Nuclei (%) [5]: 11% and 10%; Population Healthy Nuclei (%) [5]: 84% and 86%; Population Hoechst High Intensity Objects (%) [5]: 10% and 9%; Population Membrane Permeable-Phenotype (%) [5]: 4%; Population Mitochondria Different-Phenotype (%) [5]: 1%; Population Mitotic Cells (%) [5]: 85% and 84%; Population Normal (%) [5]: 89% and 90%; Population Pyknosed Nuclei (%) [5]: 3%; Population Tubulin-Different-Phenotype (%) [5]: 18% and 23%; Population Apoptotic (%) [6]: 58% and 75%; Population Fragmented Nuclei (%) [6]: 5%; Population Healthy Nuclei (%) [6]: 84% and 83%; Population Hoechst High Intensity Objects (%) [6]: 8% and 13%; Population Membrane Permeable-Phenotype (%) [6]: 2% and 3%; Population Mitochondria Different-Phenotype (%) [6]: 29% and 34%; Population Mitotic Cells (%) [6]: 41% and 24%; Population Normal (%) [6]: 91% and 86%; Population Pyknosed Nuclei (%) [6]: 9% and 11%; Population Tubulin-Different-Phenotype (%) [6]: 76% and 87%

Question: Which “Population Apoptotic (%)” value [1] does the source give for CN(C)[C@H]1CC[C@H](Nc2ncc3ncnc(Nc4ccc(F)c(Cl)c4)c3n2)CC1 here?
Answer: 46% and 50%

Question: And the “Population Fragmented Nuclei (%)” value [1]?
Answer: 4% and 5%

Question: What about the “Population Healthy Nuclei (%)” value [1] of the same molecule?
Answer: 88% and 87%

Question: What about the “Population Hoechst High Intensity Objects (%)” value [1] of the same molecule?
Answer: 9% and 10%

Question: What about the “Population Membrane Permeable-Phenotype (%)” value [1] of the same molecule?
Answer: 2% and 1%

Question: What about the “Population Mitochondria Different-Phenotype (%)” value [1] of the same molecule?
Answer: 14% and 10%

Question: What about the “Population Mitotic Cells (%)” value [1] of the same molecule?
Answer: 53% and 50%

Question: What about the “Population Normal (%)” value [1] of the same molecule?
Answer: 90% and 89%

Question: And the “Population Pyknosed Nuclei (%)” value [1]?
Answer: 7%

Question: And the “Population Tubulin-Different-Phenotype (%)” value [1]?
Answer: 45% and 36%

Question: What about the “Total Cell Count” value [1] of the same molecule?
Answer: 608 and 681

Question: And the “Population Apoptotic (%)” value [2]?
Answer: 30% and 17%

Question: What about the “Population Fragmented Nuclei (%)” value [2] of the same molecule?
Answer: 6% and 7%

Question: And the “Population Healthy Nuclei (%)” value [2]?
Answer: 82% and 79%

Question: And the “Population Hoechst High Intensity Objects (%)” value [2]?
Answer: 47% and 50%

Question: What about the “Population Membrane Permeable-Phenotype (%)” value [2] of the same molecule?
Answer: 3% and 4%

Question: What about the “Population Mitochondria Different-Phenotype (%)” value [2] of the same molecule?
Answer: 6% and 5%

Question: And the “Population Mitotic Cells (%)” value [2]?
Answer: 69% and 82%

Question: And the “Population Normal (%)” value [2]?
Answer: 52% and 49%

Question: What about the “Population Pyknosed Nuclei (%)” value [2] of the same molecule?
Answer: 10% and 13%

Question: What about the “Population Tubulin-Different-Phenotype (%)” value [2] of the same molecule?
Answer: 33% and 29%

Question: And the “Total Cell Count” value [2]?
Answer: 768 and 714

Question: What about the “Population Apoptotic (%)” value [3] of the same molecule?
Answer: 40% and 51%

Question: And the “Population Fragmented Nuclei (%)” value [3]?
Answer: 7% and 8%

Question: And the “Population Healthy Nuclei (%)” value [3]?
Answer: 87% and 88%

Question: And the “Population Hoechst High Intensity Objects (%)” value [3]?
Answer: 10% and 11%

Question: What about the “Population Membrane Permeable-Phenotype (%)” value [3] of the same molecule?
Answer: 2% and 1%

Question: What about the “Population Mitochondria Different-Phenotype (%)” value [3] of the same molecule?
Answer: 4% and 3%

Question: What about the “Population Mitotic Cells (%)” value [3] of the same molecule?
Answer: 60% and 48%

Question: And the “Population Normal (%)” value [3]?
Answer: 89% and 88%

Question: What about the “Population Pyknosed Nuclei (%)” value [3] of the same molecule?
Answer: 4% and 2%

Question: And the “Population Tubulin-Different-Phenotype (%)” value [3]?
Answer: 21% and 22%

Question: And the “Total Cell Count” value [3]?
Answer: 1021 and 1110

Question: What about the “Population Apoptotic (%)” value [4] of the same molecule?
Answer: 17% and 13%

Question: What about the “Population Fragmented Nuclei (%)” value [4] of the same molecule?
Answer: 8% and 9%

Question: What about the “Population Healthy Nuclei (%)” value [4] of the same molecule?
Answer: 82% and 77%

Question: What about the “Population Hoechst High Intensity Objects (%)” value [4] of the same molecule?
Answer: 44% and 49%

Question: What about the “Population Membrane Permeable-Phenotype (%)” value [4] of the same molecule?
Answer: 2%

Question: And the “Population Mitochondria Different-Phenotype (%)” value [4]?
Answer: 2% and 4%

Question: And the “Population Mitotic Cells (%)” value [4]?
Answer: 82% and 86%

Question: What about the “Population Normal (%)” value [4] of the same molecule?
Answer: 55% and 50%

Question: What about the “Population Pyknosed Nuclei (%)” value [4] of the same molecule?
Answer: 8% and 13%

Question: What about the “Population Tubulin-Different-Phenotype (%)” value [4] of the same molecule?
Answer: 24% and 21%

Question: What about the “Total Cell Count” value [4] of the same molecule?
Answer: 1161 and 1002

Question: And the “Population Apoptotic (%)” value [5]?
Answer: 17% and 35%

Question: What about the “Population Fragmented Nuclei (%)” value [5] of the same molecule?
Answer: 23% and 21%

Question: And the “Population Healthy Nuclei (%)” value [5]?
Answer: 74% and 76%

Question: And the “Population Hoechst High Intensity Objects (%)” value [5]?
Answer: 12% and 15%

Question: What about the “Population Membrane Permeable-Phenotype (%)” value [5] of the same molecule?
Answer: 4% and 3%

Question: What about the “Population Mitochondria Different-Phenotype (%)” value [5] of the same molecule?
Answer: 0%

Question: What about the “Population Mitotic Cells (%)” value [5] of the same molecule?
Answer: 82% and 64%

Question: What about the “Population Normal (%)” value [5] of the same molecule?
Answer: 87% and 84%

Question: What about the “Population Pyknosed Nuclei (%)” value [5] of the same molecule?
Answer: 2% and 1%

Question: And the “Population Tubulin-Different-Phenotype (%)” value [5]?
Answer: 9% and 13%

Question: And the “Total Cell Count” value [5]?
Answer: 2456 and 2598

Question: What about the “Population Apoptotic (%)” value [6] of the same molecule?
Answer: 24% and 15%

Question: And the “Population Fragmented Nuclei (%)” value [6]?
Answer: 22% and 17%

Question: What about the “Population Healthy Nuclei (%)” value [6] of the same molecule?
Answer: 74%

Question: What about the “Population Hoechst High Intensity Objects (%)” value [6] of the same molecule?
Answer: 36% and 42%

Question: What about the “Population Membrane Permeable-Phenotype (%)” value [6] of the same molecule?
Answer: 3%

Question: What about the “Population Mitochondria Different-Phenotype (%)” value [6] of the same molecule?
Answer: 0%

Question: What about the “Population Mitotic Cells (%)” value [6] of the same molecule?
Answer: 75% and 84%

Question: What about the “Population Normal (%)” value [6] of the same molecule?
Answer: 63% and 57%

Question: And the “Population Pyknosed Nuclei (%)” value [6]?
Answer: 3% and 7%

Question: What about the “Population Tubulin-Different-Phenotype (%)” value [6] of the same molecule?
Answer: 14% and 15%

Question: And the “Total Cell Count” value [6]?
Answer: 2410 and 1820

Question: With CS(=O)(=O)c1ccc(C(=O)Nc2cccc(COc3ccc(Br)cc3CN3CCC[C@H](O)C3)c2)c(Cl)c1.O=CO as the molecule, how does the “Population Healthy Nuclei (%)” value [1] read?
Answer: 82%

Question: What about the “Population Mitotic Cells (%)” value [1] of the same molecule?
Answer: 45% and 44%

Question: And the “Total Cell Count” value [1]?
Answer: 629 and 598

Question: What about the “Population Healthy Nuclei (%)” value [2] of the same molecule?
Answer: 85% and 88%

Question: What about the “Population Mitotic Cells (%)” value [2] of the same molecule?
Answer: 38% and 41%

Question: What about the “Total Cell Count” value [2] of the same molecule?
Answer: 549 and 638

Question: And the “Population Healthy Nuclei (%)” value [3]?
Answer: 83% and 85%

Question: What about the “Population Mitotic Cells (%)” value [3] of the same molecule?
Answer: 60% and 48%

Question: What about the “Total Cell Count” value [3] of the same molecule?
Answer: 967 and 829

Question: And the “Population Healthy Nuclei (%)” value [4]?
Answer: 83% and 85%

Question: What about the “Population Mitotic Cells (%)” value [4] of the same molecule?
Answer: 49% and 30%

Question: What about the “Total Cell Count” value [4] of the same molecule?
Answer: 569 and 612

Question: What about the “Population Healthy Nuclei (%)” value [5] of the same molecule?
Answer: 82% and 86%

Question: And the “Population Mitotic Cells (%)” value [5]?
Answer: 82% and 78%

Question: What about the “Total Cell Count” value [5] of the same molecule?
Answer: 2080 and 1482

Question: What about the “Population Healthy Nuclei (%)” value [6] of the same molecule?
Answer: 86% and 84%

Question: And the “Population Mitotic Cells (%)” value [6]?
Answer: 62% and 45%

Question: What about the “Total Cell Count” value [6] of the same molecule?
Answer: 820 and 907
